Activity calls are given as the source filed them. The calls are words filed in the database; no cut-off is given here.
Legend:
BV-2 [1] = experiment: Antiinflammatory activity in mouse BV2 cells assessed as inhibition of LPS-induced NO production at 10 uM after 24 hrs by Griess reaction; assay type: functional; conditions: BV-2, 24 h
Summary of the method: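 BV-2 microglial cells were activated with 100 ng/ml LPS for 24 h with compound at 10 µM. Medium nitrite was measured by Griess reaction. The value is mean inhibition of NO production relative to the LPS control, from three experiments.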

BV-2 [2] = experiment: Antiinflammatory activity in mouse BV2 cells assessed as inhibition of LPS-induced NO production after 24 hrs by Griess reaction; assay type: functional, cell-based; conditions: BV-2, 24 h
Summary of the method: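 Murine BV-2 microglia stimulated with LPS at 100 ng/ml for 24 h with or without compound. Nitrite, a soluble oxidation product of NO, was measured in the culture medium by Griess reaction.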

[3] = Cytotoxicity against mouse BV2 cells; assay type: cell-based, BV-2; conditions: read-out: INH
Summary of the method: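 Viability of murine BV-2 microglia, stimulated with LPS at 100 ng/ml for 24 h with or without compound, was measured by MTT assay.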

BV-2 [4] = experiment: Antiinflammatory activity in mouse BV2 cells assessed as inhibition of LPS-induced iNOS protein expression at 10 uM after 6 hrs by Western blotting
[5] = target: T1, Nitric oxide synthase, inducible (Mus musculus) (UniProt P29477); experiment: Inhibition of iNOS activity in LPS-stimulated mouse BV2 cells after 12 hrs; assay type: cell-based; conditions: BV-2
T1 sequence (whole entry): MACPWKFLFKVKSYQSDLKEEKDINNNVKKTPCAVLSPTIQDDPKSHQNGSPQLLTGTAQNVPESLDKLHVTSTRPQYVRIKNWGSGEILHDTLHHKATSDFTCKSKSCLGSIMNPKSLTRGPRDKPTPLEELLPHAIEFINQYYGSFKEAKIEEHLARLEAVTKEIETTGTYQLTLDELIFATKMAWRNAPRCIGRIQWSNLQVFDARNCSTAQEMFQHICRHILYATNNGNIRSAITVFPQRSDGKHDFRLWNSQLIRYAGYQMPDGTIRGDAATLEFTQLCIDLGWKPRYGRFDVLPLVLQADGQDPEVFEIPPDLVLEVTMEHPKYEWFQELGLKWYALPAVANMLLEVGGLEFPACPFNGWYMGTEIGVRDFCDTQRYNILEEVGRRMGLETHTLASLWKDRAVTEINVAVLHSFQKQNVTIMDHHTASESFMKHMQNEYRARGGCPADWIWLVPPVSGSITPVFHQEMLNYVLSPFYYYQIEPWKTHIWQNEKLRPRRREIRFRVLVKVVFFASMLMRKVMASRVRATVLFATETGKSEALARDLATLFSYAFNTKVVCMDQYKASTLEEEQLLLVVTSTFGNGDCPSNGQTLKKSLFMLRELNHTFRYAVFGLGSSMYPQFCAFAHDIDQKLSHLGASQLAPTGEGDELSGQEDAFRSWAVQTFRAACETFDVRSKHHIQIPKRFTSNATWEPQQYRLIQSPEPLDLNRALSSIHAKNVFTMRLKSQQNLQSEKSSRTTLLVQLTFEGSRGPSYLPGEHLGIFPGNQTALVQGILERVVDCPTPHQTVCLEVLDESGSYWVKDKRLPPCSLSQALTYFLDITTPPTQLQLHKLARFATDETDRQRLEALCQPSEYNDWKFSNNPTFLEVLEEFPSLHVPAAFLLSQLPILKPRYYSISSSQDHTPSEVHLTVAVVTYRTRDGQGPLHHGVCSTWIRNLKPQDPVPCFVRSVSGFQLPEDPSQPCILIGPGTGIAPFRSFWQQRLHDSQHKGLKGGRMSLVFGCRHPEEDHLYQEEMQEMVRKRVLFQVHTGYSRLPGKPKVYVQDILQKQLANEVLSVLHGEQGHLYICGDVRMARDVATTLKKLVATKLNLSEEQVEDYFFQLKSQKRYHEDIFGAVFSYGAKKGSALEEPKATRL
Summary of the method: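 Intact-cell iNOS activity assay. BV-2 cells (4 × 10⁶) were pre-induced with LPS at 100 ng/ml for 12 h, washed twice with PBS, then replated at 2 × 10⁶ cells/well. They were incubated with various compound concentrations for a further 12 h. Supernatant NO was read by Griess reaction.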

Row | SMILES | IC50 (BV-2 [2]) [µM] | inhibition [5] | inhibition at 10 µM (BV-2 [1]) [%] | cytotoxicity [3] [%] | inhibition (BV-2 [4])
1 | CC1(c2ccc(Cl)cc2)CC(c2ccc(Cl)cc2)=Nc2ccccc2N1 (configuration not stated) | – | – | 28.2 | 28.2 | –
2 | CC1(c2ccsc2)CC(c2ccsc2)=Nc2ccccc2N1 (configuration not stated) | 35.2 | – | 13.2 | – | –
3 | CC1(c2ccccc2[N+](=O)[O-])CC(c2ccccc2[N+](=O)[O-])=Nc2ccccc2N1 (configuration not stated) | 23.2 | – | 24.9 | – | –
4 | CC1(c2cccc(Cl)c2)CC(c2cccc(Cl)c2)=Nc2ccccc2N1 (configuration not stated) | 23.2 | – | 21.2 | – | –

The next lines start with results.

Row | IC50 (BV-2 [2]) [µM] | inhibition [5] | SMILES | inhibition at 10 µM (BV-2 [1]) [%] | cytotoxicity [3] [%] | inhibition (BV-2 [4])
5 | 14 | – | Cc1ccc(C2=Nc3ccccc3NC(C)(c3ccc(C)cc3)C2)cc1 (configuration not stated) | 34.6 | – | –
6 | 15.2 | – | CCC1=Nc2ccccc2NC(C)(CC)C1 (configuration not stated) | 27.4 | – | –
7 | 7 | Active | CC1(c2cccs2)CC(c2cccs2)=Nc2ccccc2N1 (configuration not stated) | 70.3 | – | inactive
8 | 16.6 | – | CC(C)C1=Nc2ccccc2NC(C)(C(C)C)C1 (configuration not stated) | 26.3 | – | –
9 | 9.4 | – | CC1(c2ccccc2)CC(c2ccccc2)=Nc2ccccc2N1 (configuration not stated) | 59.8 | – | –
10 | 14.3 | – | CC1=Nc2ccccc2NC(C)(C)C1 | 28.6 | – | –

From ChEMBL document CHEMBL1177758, “Anti-neuroinflammatory activity of 1,5-benzodiazepine derivatives” (Bioorg Med Chem Lett, 2010)
